Results of several laboratories.
Protocols differ between the studies behind these lines.
Target: Mitogen-activated protein kinase kinase kinase 19 (MAP3K19, Homo sapiens, UniProt Q56UN5)
Residues used in one study (Q56UN5 1-1328): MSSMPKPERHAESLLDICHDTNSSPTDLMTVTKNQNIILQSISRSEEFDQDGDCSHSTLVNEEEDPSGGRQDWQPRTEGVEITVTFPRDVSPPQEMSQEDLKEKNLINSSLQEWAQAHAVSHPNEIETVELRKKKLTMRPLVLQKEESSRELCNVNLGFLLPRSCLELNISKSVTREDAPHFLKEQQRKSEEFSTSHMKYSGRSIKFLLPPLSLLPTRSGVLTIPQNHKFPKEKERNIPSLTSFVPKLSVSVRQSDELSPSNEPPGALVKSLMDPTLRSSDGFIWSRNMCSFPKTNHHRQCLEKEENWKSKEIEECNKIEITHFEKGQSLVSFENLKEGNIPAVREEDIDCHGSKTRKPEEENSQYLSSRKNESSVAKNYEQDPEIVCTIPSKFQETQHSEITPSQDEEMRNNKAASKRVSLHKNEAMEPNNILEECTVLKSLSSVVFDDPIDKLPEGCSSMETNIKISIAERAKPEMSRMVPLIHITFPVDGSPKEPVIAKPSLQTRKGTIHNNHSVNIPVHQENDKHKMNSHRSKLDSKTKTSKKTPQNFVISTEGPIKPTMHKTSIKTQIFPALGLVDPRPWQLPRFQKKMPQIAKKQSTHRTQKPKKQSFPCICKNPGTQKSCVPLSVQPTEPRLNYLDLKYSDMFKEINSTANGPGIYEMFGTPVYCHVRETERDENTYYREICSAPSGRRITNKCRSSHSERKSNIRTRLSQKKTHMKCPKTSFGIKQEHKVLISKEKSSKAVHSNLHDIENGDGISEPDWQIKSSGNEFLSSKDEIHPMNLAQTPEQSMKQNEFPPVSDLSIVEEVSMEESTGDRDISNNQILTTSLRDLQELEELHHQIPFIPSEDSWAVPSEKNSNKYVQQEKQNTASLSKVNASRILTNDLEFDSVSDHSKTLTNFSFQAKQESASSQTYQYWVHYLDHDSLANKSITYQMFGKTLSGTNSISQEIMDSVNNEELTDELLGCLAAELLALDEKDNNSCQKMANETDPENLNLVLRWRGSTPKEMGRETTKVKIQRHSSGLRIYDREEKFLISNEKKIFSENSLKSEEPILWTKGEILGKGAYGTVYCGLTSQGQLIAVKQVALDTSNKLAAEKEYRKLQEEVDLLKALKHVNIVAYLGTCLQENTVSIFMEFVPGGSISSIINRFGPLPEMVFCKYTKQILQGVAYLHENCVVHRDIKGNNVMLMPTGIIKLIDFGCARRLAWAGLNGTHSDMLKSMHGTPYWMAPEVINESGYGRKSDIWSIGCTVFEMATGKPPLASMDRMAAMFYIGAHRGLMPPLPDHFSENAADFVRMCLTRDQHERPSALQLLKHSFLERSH

Compound | assay | conditions | remaining binding [%]
F[C@@H]1CCN(c2nccc(-c3cnn4ncccc34)n2)C1 | binding | 1 µM | 89
O=C(NCCCN1CCOCC1)c1ccc(Nc2ncc(Cl)c(-c3ccc(Cl)s3)n2)cc1 | binding, competition with immobilised ligand | 1 µM | 0
CC(=O)N1CCC(c2ccc(C(=O)NC3=NCCN3)cc2C(F)(F)F)CC1 | cell-free assay, competition with immobilised ligand | 1 µM | 100
COc1ccnn2ncc(-c3ccnc(N(C)C)n3)c12 | binding | 1 µM | 54
COc1ccc2c(c1)O[C@@H](c1ccc(OC)c(OC)c1)C[C@H]2NC(=O)C1(c2ccc3c(c2)OC(F)(F)O3)CC1 | cell-free assay, competition with immobilised ligand | 1 µM | 83
O=C(NCC1CCOCC1)c1n[nH]cc1NC(=O)c1c(F)cccc1F | binding, competition with immobilised ligand | 1 µM | 52
C[C@@H](c1ccc(-n2cnc3c(N)ncnc32)cc1)N1CCc2nn(C)c(Cc3ccccc3)c2C1=O | binding, competition with immobilised ligand | 0.1 µM | 47
CNCc1ccccc1-c1csc([C@H](C)Nc2nc(C)nc3cc(OC)c(OC)cc23)c1 | cell-free assay, competition with immobilised ligand | 1 µM | 78
CN(C)c1ncc(F)c(-c2cnn3ncccc23)n1 | binding | 1 µM | 69
O=C(c1ccc(Nc2nccc(-c3cc4ccccc4s3)n2)cc1)N1CCC(N2CCCC2)CC1 | binding, competition with immobilised ligand | 1 µM | 0
Cc1cc(C)c(-n2ccn3nc(-c4cccnc4)cc23)cc1NC(=O)c1cc(C#N)cc(S(F)(F)(F)(F)F)c1 | cell-free assay, competition with immobilised ligand | 0.1 µM | 99.5
O=C(c1ccc(Nc2ncc(Cl)c(-c3cc4ccccc4s3)n2)cc1)N1CCC(N2CCCC2)CC1 | binding, competition with immobilised ligand | 1 µM | 0
CCCOc1ccc([C@@H]2[C@@H](C(=O)O)[C@H](c3ccc4c(c3)OCO4)CN2CC(=O)Nc2c(CC)cccc2CC)cc1 | cell-free assay, competition with immobilised ligand | 1 µM | 93
CN(c1nccc(-c2cnn3ncccc23)n1)C1CC1 | binding | 1 µM | 99
COc1cnc(Nc2cccc(S(N)(=O)=O)c2)nc1N1CCN(c2ccccc2)C(=O)C1 | binding, competition with immobilised ligand | 1 µM | 32
N[C@@H]1CCN(c2nccc(-c3cnn4ncccc34)n2)C1 | binding | 1 µM | 76
CO[C@H]1CC[C@H](CNc2ccc(S(=O)(=O)NC(=O)c3ccc(N4CCN(CC5=C(c6ccc(Cl)cc6)CC(C)(C)CC5)CC4)cc3Oc3cnc4[nH]ccc4c3)cc2[N+](=O)[O-])CC1 | cell-free assay, competition with immobilised ligand | 1 µM | 64
COc1cnc(Nc2cccc(S(N)(=O)=O)c2)nc1N1CCN(c2ccccc2)CC1 | binding, competition with immobilised ligand | 1 µM | 71
CCN1CCN(Cc2ccc(C(=O)Nc3ccc(C)c(Oc4ccc5c(c4)CC(=O)N5)c3)cc2C(F)(F)F)CC1 | binding, competition with immobilised ligand | 1 µM | 100
C[C@@H]1CCN(c2nccc(-c3cnn4ncccc34)n2)C1 | binding | 1 µM | 79
C=CC(=O)N1CCC(C(=O)NCC(=O)N2CCN(c3nc(-c4cnc(N)nc4C(F)F)nc(N4CCOCC4)n3)CC2)CC1 | binding, competition with immobilised ligand | 1 µM | 42
